Measurements reported in publication PMC7909006 (Clinical cancer research : an official journal of the …, 2020).

What was measured:
PBMC = assay: Flow cytometric analysis of PBMC and lymphocyte subset analysis; format: in vivo, human
[1] = adults; cited from earlier work
[2] = tested on: circulating monocytes and regulatory T cells and TAMs; conditions: cited from earlier work
Population PK modeling = assay: Population PK modeling; design: species or system human; conditions: for RP2D based on body weight (population PK): exposure matched to adults receiving 800 mg daily
Outline: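 Nonlinear mixed-effects model: two compartments, sequential zero- and first-order absorption with lag time, linear elimination, and body weight as an allometric covariate on disposition parameters. Final-model estimates were used to simulate doses for ages 6–18 years that match steady-state exposure in adult TGCT patients given 800 mg daily.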

[3] = non-human primate model, nontumor setting; cited from earlier work
[4] = adult patients; cited from earlier work
[5] = recurrent glioblastoma patients, plasma taken at time of surgery; cited from earlier work
[6] = Phase I safety and tolerability: adverse events; format: in vivo
[7] = tested on: recurrent or refractory acute leukemias or solid tumors including NF1 PN; assay: Tumor response; format: in vivo, human
Outline: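 Tumors assessed at baseline (within 14 days before start), then after every even 28-day cycle with the same imaging modality. Criteria were RECIST v1.1 for solid tumors, WHO for brain tumors, and volumetric MRI for NF1 plexiform neurofibromas (baseline, every 4th cycle in year 1, then every 6 cycles). Leukemia was followed by blood and marrow each cycle. Treatment lasted up to two years.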

[8] = Plasma pharmacokinetics, noncompartmental analysis; format: in vivo, human
Outline: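 Oral dosing once daily, BSA-based at 400, 600 or 800 mg/m2, rolling-six escalation. Peripheral blood sampled on C1 day 1 before dosing and at 0.5–24 h after, on day 15 before dosing and at 1–6 h after, and before dosing on day 16. Plasma assayed by validated LC-MS/MS (LLOQ 10 nmol/L). Cmax, Tmax, AUC and CL/F derived by noncompartmental analysis.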

[9] = patient 2, Osteosarcoma, dose level 1
[10] = patient 3, Ewing Sarcoma, dose level 1
[11] = patient 4, NF1 plexiform neurofibroma, dose level 1
[12] = patient 5, NF1 plexiform neurofibroma, dose level 2
[13] = patient 6, NF1 plexiform neurofibroma, dose level 2
[14] = patient 7, Central Nervous System PNET, dose level 2
[15] = patient 8, Primary brain tumor, dose level 2
[16] = patient 9, NF1 malignant peripheral nerve sheath tumor, dose level 3
[17] = patient 10, Osteosarcoma, dose level 3
[18] = patient 11, Osteosarcoma, dose level 3
[19] = patient 12, Embryonal rhabdomyosarcoma, dose level 3
[20] = patient 13, Acute myeloid leukemia, dose level 3
[21] = patient 14, Spindle cell carcinoma, dose level 3
[22] = patient 15, Aneurysmal fibrous histiocytoma, dose level 3
[23] = patient 16, Glioblastoma, dose level 3

Structure (SMILES): FC(F)(F)c1ccc(CNc2ccc(Cc3c[nH]c4ncc(Cl)cc34)cn2)cn1 [Pexidartinib]
- Change in CD14dimCD16+ nonclassical, pro-inflammatory monocytes (PBMC; C1): No significant changes
- CD11b+ cells in PBMC, median fold change (95% CI) (PBMC; C1 days 6–8, flow cytometry): 0.47 (0.21, 1.31)
- Change in peripheral blood lymphocyte subset analysis (PBMC; during C1): no notable changes
- Median terminal half-life [1]: 16.8 h
- Effect on immune cells in a preclinical model [2]: decreases in circulating monocytes and regulatory T cells and TAMs
- RP2D based on body weight (population PK) (Population PK modeling; body weight < 30 kg): 400 mg daily
- RP2D based on body weight (population PK) (Population PK modeling; body weight ≥ 30 & < 40 kg): 600 mg daily
- RP2D based on body weight (population PK) (Population PK modeling; body weight ≥ 40 kg): 800 mg daily
- AUC (Population PK modeling; human, plasma, oral, 800 mg, Steady-state AUC, 5th to 95th percentile, adult TGCT patients receiving 800 mg daily): 96 to 255 µg·h/mL
- Drug levels in the cerebral spinal fluid [3]: low but detectable levels
- Liver toxicity in adult trials [4]: idiosyncratic, serious (grade 4–5) liver toxicity was observed in a small subset of patients
- Median ratio of tumor/plasma concentrations [5]: 70%
- Recommended phase II dose (RP2D), BSA based ([6]; human, in vivo, 28 days): 800 mg/m^2/day
- Dose-limiting toxicities (DLT) ([6]; in vivo): No DLTs
- Tolerability ([6]; in vivo, po): well tolerated
- Maximum tolerated dose (MTD) ([6]; up to 800 mg/m^2/dose): not reached
- Sustained partial response, RECIST decrease in longest diameter of target lesion ([7]; 1 patient with peritoneal mesothelioma, 400 mg/m^2/day DL): 67%
- Stable disease, number of patients ([7]; 16 patients enrolled): three
- Median number of treatment cycles received ([7]; 16 patients, 1 C = 28 days): 1 C
- Duration of stable disease prior to disease progression ([7]; one patient with metastatic, rapidly progressive osteosarcoma, 1 C = 28 days): 4 C
- Reason Off Treatment ([7]; patient 1, Peritoneal mesothelioma, dose level 1): Remains on Study
- Reason Off Treatment [7, 9]: Progressive Disease
- Time-point Off Treatment [7, 9]: Cycle 1 Day 23
- Reason Off Treatment [7, 10]: Progressive Disease
- Time-point Off Treatment [7, 10]: Cycle 1 Day 28
- Reason Off Treatment [7, 11]: Best Interest of Patient
- Time-point Off Treatment [7, 11]: After Cycle 4
- Reason Off Treatment [7, 12]: Withdrawal of Consent
- Time-point Off Treatment [7, 12]: After Cycle 1 (took 23 doses)
- Reason Off Treatment [7, 13]: Best Interest of Patient
- Time-point Off Treatment [7, 13]: After Cycle 6
- Reason Off Treatment [7, 14]: Progressive Disease
- Time-point Off Treatment [7, 14]: After Cycle 1
- Reason Off Treatment [7, 15]: Progressive Disease
- Time-point Off Treatment [7, 15]: After Cycle 1
- Reason Off Treatment [7, 16]: Progressive Disease
- Time-point Off Treatment [7, 16]: Cycle 2 Day 28
- Reason Off Treatment [7, 17]: Progressive Disease
- Time-point Off Treatment [7, 17]: Cycle 4 Day 6
- Reason Off Treatment [7, 18]: Progressive Disease
- Time-point Off Treatment [7, 18]: Cycle 3 Day 1
- Reason Off Treatment [7, 19]: Progressive Disease
- Time-point Off Treatment [7, 19]: Cycle 1 Day 12
- Reason Off Treatment [7, 20]: Progressive Disease
- Time-point Off Treatment [7, 20]: Cycle 1 Day 15
- Reason Off Treatment [7, 21]: Progressive Disease
- Time-point Off Treatment [7, 21]: Cycle 1 Day 23
- Reason Off Treatment [7, 22]: Progressive Disease
- Time-point Off Treatment [7, 22]: Cycle 3 Day 16
- Reason Off Treatment [7, 23]: Progressive Disease
- Time-point Off Treatment [7, 23]: Cycle 2 Day 5
- AUC0–24 dependence on dose ([8]; DL1 to DL3): rose with increasing dose
- Cmax dependence on dose ([8]; DL1 to DL3): rose with increasing dose
- Accumulation ratio, median ([8]; day 15 vs day 1, DL3 (n=3)): 1.22
- Clearance from concentration x time curves ([8]; first day of dosing): slow clearance
- PK dose linearity ([8]; over three DLs): linear
